Experimental data taken from paper PMC11439047 (Nature Communications, 2024).
Where a chain is given by its changes, count along the chain named.

How the values were obtained:
P2X1 receptor D170A = biological target: T1, P2X1 receptor D170A (Homo sapiens, UniProt P51575, D170A); assay: Saturation radioligand binding with [3H]-α,β-methylene ATP
T1 sequence (P51575 1-399 D170A): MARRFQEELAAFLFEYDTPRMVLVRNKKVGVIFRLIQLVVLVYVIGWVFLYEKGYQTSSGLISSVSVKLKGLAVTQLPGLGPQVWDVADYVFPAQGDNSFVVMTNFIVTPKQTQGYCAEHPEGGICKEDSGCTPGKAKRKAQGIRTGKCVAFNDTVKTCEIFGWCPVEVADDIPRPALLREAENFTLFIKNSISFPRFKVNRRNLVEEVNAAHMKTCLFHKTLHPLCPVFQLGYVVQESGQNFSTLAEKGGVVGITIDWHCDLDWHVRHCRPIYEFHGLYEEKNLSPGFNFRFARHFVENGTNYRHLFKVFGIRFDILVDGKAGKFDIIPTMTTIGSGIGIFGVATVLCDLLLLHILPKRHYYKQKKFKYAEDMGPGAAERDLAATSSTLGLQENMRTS

P2X1 receptor F188L = biological target: T2, P2X1 receptor F188L (Homo sapiens, UniProt P51575, F188L); assay: Saturation radioligand binding with [3H]-α,β-methylene ATP
T2 sequence (P51575 1-399 F188L): T1 sequence (P51575 1-399 D170A) with A170D, F188L
Summary of the method: (§1)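 Whole HEK293 Flp-In T-REx cells stably expressing receptor, tetracycline-induced (150 ng/ml, 2 days), 15,000 cells/well, washed in HEPES binding buffer pH 7.4 with Ca2+/Mg2+. Increasing [3H]-α,β-methylene ATP added, 3 h room temperature with gentle agitation; non-specific binding with 10 μM ATP. Ice-cold 0.9% NaCl washes, scintillation counting (CCPM). Specific binding fitted one-site; values above 300 nM termed not defined.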

P2X1 receptor M214A = biological target: T3, P2X1 receptor M214A (Homo sapiens, UniProt P51575, M214A); assay: Saturation radioligand binding with [3H]-α,β-methylene ATP
T3 sequence (P51575 1-399 M214A): T1 sequence (P51575 1-399 D170A) with A170D, M214A

P2X1 receptor R139P = biological target: T4, P2X1 receptor R139P (Homo sapiens, UniProt P51575, R139P); assay: Saturation radioligand binding with [3H]-α,β-methylene ATP
T4 sequence (P51575 1-399 R139P): T1 sequence (P51575 1-399 D170A) with R139P, A170D
Summary of the method: as §1

P2X1 receptor R139A = biological target: T5, P2X1 receptor R139A (Homo sapiens, UniProt P51575, R139A); assay: as above
T5 sequence (P51575 1-399 R139A): T1 sequence (P51575 1-399 D170A) with R139A, A170D
Summary of the method: as §1

P2X1 receptor E122A = biological target: T6, P2X1 receptor E122A (Homo sapiens, UniProt P51575, E122A); assay: Calcium ion influx assay; type: cell-based
T6 sequence (P51575 1-399 E122A): T1 sequence (P51575 1-399 D170A) with E122A, A170D
Summary of the method: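 Tetracycline-induced (150 ng/mL, 2 days) stable HEK293 Flp-In T-REx cells at 15,000 cells/well, loaded with Fluo-8 for 1 h at 37 °C in probenecid-containing HEPES buffer, pH 7.4. Then 30 min buffer incubation, 20 s baseline, agonist addition and 2 min reading (ex 485/em 525 nm). Max-minus-min fluorescence normalised to 10 µM ionomycin, rescaled 0–100. Constrained four-parameter fit; EC50 per experiment; four independent experiments, triplicate.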

binding affinity compared to WT-P2X1 (P2X1 receptor F188L): similar
binding affinity compared to WT-P2X1 (P2X1 receptor R139P): reduced
fold decrease in affinity compared to WT-P2X1 (P2X1 receptor R139A): 6 fold
fold decrease in potency compared to WT-P2X1 (P2X1 receptor E122A): 18.5 fold
Structure (SMILES): Nc1ncnc2c1ncn2[C@@H]1O[C@H](COP(=O)(O)CP(=O)(O)OP(=O)(O)O)[C@@H](O)[C@H]1O [α,β-methylene ATP]
binding affinity compared to WT-P2X1 (P2X1 receptor D170A): beyond the threshold that could be accurately measured
binding affinity compared to WT-P2X1 (P2X1 receptor M214A): beyond the threshold that could be accurately measured
